Numbering of substitutions follows the chain as printed.

Assay [1] has as its target T1, ASAP1 PH domain, lysine 355 mutant (Mus musculus, UniProt Q9QWY8, K355N).
T1 sequence (Q9QWY8 325-451 K355N): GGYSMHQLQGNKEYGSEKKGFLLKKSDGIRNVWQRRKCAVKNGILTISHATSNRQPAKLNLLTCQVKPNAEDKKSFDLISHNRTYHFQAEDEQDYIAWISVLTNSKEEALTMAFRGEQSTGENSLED
The assay can be described thus: diC4-PtdIns. The class given is binding. The following applies: atypical-site mutant. Summed up:
(§1)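 ASAP1 PH domain, wild-type or site-directed mutant, is used at 1 µM and mixed with varying diC4-PtdIns(4,5)P2 in 20 mM HEPES pH 7.4, 100 mM NaCl. Tryptophan fluorescence spectra are recorded with excitation at 280 nm and emission at 310–450 nm. Signal is normalized to fluorescence without diC4-PtdIns(4,5)P2 and plotted against lipid concentration.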

For assay [2], the target named is T2, ASAP1 (Mus musculus, UniProt Q9QWY8).
T2 sequence (Q9QWY8 325-724): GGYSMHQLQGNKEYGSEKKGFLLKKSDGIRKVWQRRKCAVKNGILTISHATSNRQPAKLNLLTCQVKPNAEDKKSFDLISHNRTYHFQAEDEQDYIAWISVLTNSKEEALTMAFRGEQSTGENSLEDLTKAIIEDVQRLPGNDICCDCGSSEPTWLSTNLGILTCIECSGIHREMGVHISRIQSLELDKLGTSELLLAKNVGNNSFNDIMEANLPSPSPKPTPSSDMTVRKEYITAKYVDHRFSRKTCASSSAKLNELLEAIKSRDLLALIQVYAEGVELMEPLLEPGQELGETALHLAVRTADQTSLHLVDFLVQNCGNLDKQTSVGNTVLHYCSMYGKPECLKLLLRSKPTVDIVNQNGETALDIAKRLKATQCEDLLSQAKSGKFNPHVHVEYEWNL
The following applies: cited from earlier work.

For assay [3], the target named is T3, ASAP1 PH domain, arginine 360 mutant (Mus musculus, UniProt Q9QWY8, R360Q).
T3 sequence (Q9QWY8 325-451 R360Q): T1 sequence (Q9QWY8 325-451 K355N) with N31K, R36Q
The assay can be described thus: diC4-PtdIns. It counts as binding. The following applies: canonical-site mutant. The essentials: as §1

The target of assay [4] is T4, PLCδ1 PH domain (Rattus norvegicus, UniProt P10688).
T4 sequence (P10688 11-140): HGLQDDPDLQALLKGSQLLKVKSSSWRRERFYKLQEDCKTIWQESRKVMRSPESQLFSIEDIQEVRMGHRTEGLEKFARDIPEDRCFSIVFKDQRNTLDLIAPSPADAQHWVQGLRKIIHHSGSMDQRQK
The assay can be described thus: Isothermal titration calorimetry, PLCδ1 PH domain. The following applies: read-out: dissociation constant (KD) by ITC; PBS, 25°C; three independent experiments. The class given is binding. (In general: ITC needs no label: the signal is the heat of the interaction.)

Assay [5] concerns PdZA. The assay can be described thus: Displacement of PdZA from PtdSer/PtdIns. The following applies: vesicles with 5 or 12.5 µM PtdIns(4,5)P2, 15% PtdSer. It counts as binding.
Assay [6] has as its target T2, ASAP1. The assay can be described thus: Anionic phospholipid dependence of ASAP1. It counts as biochemical. The following applies: LUVs; from C50 values. The essentials:
(§2)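 Construct is PZA, the PH–Arf GAP–ankyrin repeat fragment of ASAP1, prepared as previously described. It is titrated into reactions with myrArf1·GTP as substrate and LUVs of the indicated lipid composition (e.g. 15% PtdSer, 10% PtdIns(4,5)P2, or both). Reactions run 3 min. Percent of Arf-bound GTP hydrolyzed is plotted against PZA concentration. C50 is the PZA concentration giving 50% hydrolysis, estimated from three experiments.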

Assay [7] concerns myrArf1·GTP. The class given is biochemical. The following applies: absence of anionic phospholipid. Summed up: as §2

With `CCCC(=O)OC[C@H](COP(=O)(O)O[C@@H]1[C@H](O)[C@H](O)[C@@H](OP(=O)(O)O)[C@H](OP(=O)(O)O)[C@H]1O)OC(=O)CCC` [diC4-PtdIns(4,5)P2, dibutyryl PtdIns(4,5)P2], the entries for the “binding compared with wild-type protein (tryptophan fluorescence)” value in assay [1] and in assay [3] were “no effect on binding” and “reduced binding”, respectively. The “increase of ASAP1 activity at saturating concentrations” value in assay [2] (soluble lipid, no bilayer, ref Che et al., 2005) is 2- to 4 fold.

As a reminder, the Kd is the free concentration of one partner at which half of the binding sites on the other are occupied at equilibrium, for simple one-to-one binding. Regarding `O=P(O)(O)O[C@@H]1[C@H](O)[C@H](O)[C@@H](OP(=O)(O)O)[C@H](OP(=O)(O)O)[C@H]1O` [Ins(1,4,5)P3, inositol 1,4,5-trisphosphate], the Kd in assay [4] was 180 ± 30 nM. Further, the “Ins(1,4,5)P3 concentration displacing half of the protein from LUVs” value in assay [5] was “less than half the PtdIns(4,5)P2 concentration”.

Consider “Phosphatidylinositol 4,5-bisphosphate [PtdIns(4,5)P2]”, for which the “increase of ASAP1 enzymatic activity on binding to the PH domain” value in assay [2] (ref Kam et al., 2000) is recorded as “approximately 10,000 fold”. Besides, in assay [6], the “increase of GAP activity compared with PtdSer alone” value is listed as ~1,500 fold and the “increase of GAP activity compared with no anionic lipid” value is recorded as “approximately 20,000 fold”.

In the case of phosphatidylserine [PtdSer], the “increase of GAP activity compared with no anionic lipid” value in assay [6] is 15 fold.

B1: Wild-type: His10-[325–724]ASAP1: fragment of ASAP1 comprising the PH, Arf GAP, and Ankyrin repeat domains (protein, UniProt Q9ULH1 325-724, looked up, fragment)
chain: SEKKGYLLKKSDGIRKVWQRRKCSVKNGILTISHATSNRQPAKLNLLTCQVKPNAEDKKSFDLISHNRTYHFQAEDEQDYVAWISVLTNSKEEALTMAFRGEQSAGENSLEDLTKAIIEDVQRLPGNDICCDCGSSEPTWLSTNLGILTCIECSGIHREMGVHISRIQSLELDKLGTSELLLAKNVGNNSFNDIMEANLPSPSPKPTPSSDMTVRKEYITAKYVDHRFSRKTCSTSSAKLNELLEAIKSRDLLALIQVYAEGVELMEPLLEPGQELGETALHLAVRTADQTSLHLVDFLVQNCGNLDKQTALGNTVLHYCSMYSKPECLKLLLRSKPTVDIVNQAGETALDIAKRLKATQCEDLLSQAKSGKFNPHVHVEYEWNLRQEEIDESDDDLDDK
modifications: His10 tag
As for B1, the “amount of ASAP1 necessary to hydrolyze 50% of the GTP bound to Arf (C50)” value in assay [7] worked out at 1 µM.

Source of the values: article PMC4788500 (Structure (London, England : 1993), 2015).
